Drawing on ChEMBL document CHEMBL2417369, “Synthesis and evaluation of heteroaryl substituted diazaspirocycles as scaffolds to probe the ATP-binding site of protein kinases” (Bioorg Med Chem, 2013), this text covers inhibition for three compounds.

Experiment [1] addresses Mitogen-activated protein kinase kinase kinase kinase 4 (Homo sapiens) (UniProt O95819). Nature of the experiment: Inhibition of HGK (unknown origin) at 30 uM by microfluidic mobility shift assay relative to control. The gist of the method: (§1)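 Single-point screen at 30 µM test compound across a 24-kinase panel in a microfluidic assay format. ATP was set near each enzyme's Km,[ATP]. […] The pan-AGC inhibitor H-89 served as an internal control on every assay plate.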

For experiment [2], the system named is Tyrosine-protein kinase ABL1 (Homo sapiens), P00519 [H396P]. Put plainly: Inhibition of ABL H396P mutant (unknown origin) at 30 uM by microfluidic mobility shift assay relative to control. Format: protein assay. The gist of the method: as §1
In experiment [3] the target is Mitogen-activated protein kinase 11 (Homo sapiens) (UniProt Q15759). Put plainly: Inhibition of p38beta-2 (unknown origin) at 30 uM by microfluidic mobility shift assay relative to control. The gist of the method: (§2)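 Single-point screen against a 24-kinase panel in a commercial microfluidic assay format. Compounds were tested at 30 µM, with ATP at approximately the Km,[ATP] of each enzyme. H-89 was included on each assay plate as an internal control.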
Mitogen-activated protein kinase 11 (Homo sapiens), sequence (Q15759 whole entry): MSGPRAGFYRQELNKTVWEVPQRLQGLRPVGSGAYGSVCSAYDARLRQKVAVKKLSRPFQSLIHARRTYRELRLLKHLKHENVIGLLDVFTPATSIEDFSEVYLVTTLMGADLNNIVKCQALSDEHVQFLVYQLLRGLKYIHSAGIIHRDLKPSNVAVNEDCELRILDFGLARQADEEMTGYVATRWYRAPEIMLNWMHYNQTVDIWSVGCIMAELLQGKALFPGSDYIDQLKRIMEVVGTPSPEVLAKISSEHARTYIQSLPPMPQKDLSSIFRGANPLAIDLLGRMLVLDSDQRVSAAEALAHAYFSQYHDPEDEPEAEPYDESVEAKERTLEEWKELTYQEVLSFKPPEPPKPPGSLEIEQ

Experiment [4] deals with T1, Mitogen-activated protein kinase 13 (Homo sapiens) (UniProt O15264).
T1 sequence (whole entry): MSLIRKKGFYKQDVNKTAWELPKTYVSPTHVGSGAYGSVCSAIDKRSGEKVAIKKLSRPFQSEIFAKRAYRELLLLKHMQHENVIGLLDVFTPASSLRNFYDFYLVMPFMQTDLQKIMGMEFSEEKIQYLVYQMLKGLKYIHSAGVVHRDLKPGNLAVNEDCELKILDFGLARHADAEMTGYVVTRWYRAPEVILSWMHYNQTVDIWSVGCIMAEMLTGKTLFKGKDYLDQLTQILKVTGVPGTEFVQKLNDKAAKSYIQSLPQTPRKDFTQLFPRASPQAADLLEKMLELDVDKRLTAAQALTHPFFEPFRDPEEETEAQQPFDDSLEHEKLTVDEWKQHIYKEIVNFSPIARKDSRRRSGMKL
Nature of the experiment: Inhibition of p38delta (unknown origin) at 30 uM by microfluidic mobility shift assay relative to control. The gist of the method: as §2

In experiment [5] the test system is Tyrosine-protein kinase ABL1 (Homo sapiens), P00519 [T315I]. Nature of the experiment: Inhibition of ABL T315I mutant (unknown origin) at 30 uM by microfluidic mobility shift assay relative to control. Type of experiment: protein assay. The gist of the method: as §1
Experiment [6] deals with T2, Inhibitor of nuclear factor kappa-B kinase subunit beta (Homo sapiens) (UniProt O14920).
T2 sequence (whole entry): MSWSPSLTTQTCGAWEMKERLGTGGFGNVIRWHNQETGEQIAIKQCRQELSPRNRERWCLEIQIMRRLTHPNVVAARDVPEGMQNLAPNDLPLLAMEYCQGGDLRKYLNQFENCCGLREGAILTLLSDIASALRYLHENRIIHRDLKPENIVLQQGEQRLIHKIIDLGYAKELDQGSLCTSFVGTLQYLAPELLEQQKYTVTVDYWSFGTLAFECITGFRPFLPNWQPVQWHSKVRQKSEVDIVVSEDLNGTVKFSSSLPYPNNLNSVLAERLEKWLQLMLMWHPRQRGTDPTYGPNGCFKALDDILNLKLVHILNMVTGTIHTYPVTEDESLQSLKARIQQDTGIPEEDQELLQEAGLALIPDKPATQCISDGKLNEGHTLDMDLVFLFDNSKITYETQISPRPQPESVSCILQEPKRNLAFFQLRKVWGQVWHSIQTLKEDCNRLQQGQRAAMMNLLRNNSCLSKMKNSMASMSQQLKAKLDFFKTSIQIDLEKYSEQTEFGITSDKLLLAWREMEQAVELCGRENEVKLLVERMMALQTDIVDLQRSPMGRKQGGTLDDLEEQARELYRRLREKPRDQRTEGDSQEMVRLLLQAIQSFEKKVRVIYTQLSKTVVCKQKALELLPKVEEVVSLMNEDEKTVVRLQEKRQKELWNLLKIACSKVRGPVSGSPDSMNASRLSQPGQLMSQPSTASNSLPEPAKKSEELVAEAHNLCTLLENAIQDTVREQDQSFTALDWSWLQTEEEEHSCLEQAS
Put plainly: Inhibition of IKKbeta (unknown origin) at 30 uM by microfluidic mobility shift assay relative to control. The gist of the method:
as §1

Experiment [7] concerns the target Mitogen-activated protein kinase 1 (Homo sapiens, UniProt P28482). Nature of the experiment: Inhibition of MAPK2 (unknown origin) at 30 uM by microfluidic mobility shift assay relative to control. The gist of the method:
as §1

Experiment [8] concerns the target T3, Serine/threonine-protein kinase 3 (Homo sapiens) (UniProt Q13188).
T3 sequence (whole entry): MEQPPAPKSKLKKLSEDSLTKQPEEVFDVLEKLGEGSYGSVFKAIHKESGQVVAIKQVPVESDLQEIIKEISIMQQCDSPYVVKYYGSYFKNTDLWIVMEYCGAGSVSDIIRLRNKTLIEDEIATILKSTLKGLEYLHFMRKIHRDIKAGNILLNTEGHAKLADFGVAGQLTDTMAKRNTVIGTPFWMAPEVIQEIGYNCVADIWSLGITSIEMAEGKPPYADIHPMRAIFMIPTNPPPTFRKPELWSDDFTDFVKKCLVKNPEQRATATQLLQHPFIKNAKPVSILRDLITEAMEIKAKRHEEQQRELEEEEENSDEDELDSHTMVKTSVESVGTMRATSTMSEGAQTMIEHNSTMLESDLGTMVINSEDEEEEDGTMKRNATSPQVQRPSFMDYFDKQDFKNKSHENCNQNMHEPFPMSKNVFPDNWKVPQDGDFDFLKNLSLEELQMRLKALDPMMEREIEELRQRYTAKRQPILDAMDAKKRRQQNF
Nature of the experiment: Inhibition of MST2 (unknown origin) at 30 uM by microfluidic mobility shift assay relative to control. The gist of the method:
as §1

Another experiment is filed under the species Homo sapiens. Put plainly: Inhibition of DYRK1 (unknown origin) at 30 uM by microfluidic mobility shift assay relative to control. The gist of the method: as §1
In experiment [9] the target is T4, Mitogen-activated protein kinase 12 (Homo sapiens) (UniProt P53778).
T4 sequence (whole entry): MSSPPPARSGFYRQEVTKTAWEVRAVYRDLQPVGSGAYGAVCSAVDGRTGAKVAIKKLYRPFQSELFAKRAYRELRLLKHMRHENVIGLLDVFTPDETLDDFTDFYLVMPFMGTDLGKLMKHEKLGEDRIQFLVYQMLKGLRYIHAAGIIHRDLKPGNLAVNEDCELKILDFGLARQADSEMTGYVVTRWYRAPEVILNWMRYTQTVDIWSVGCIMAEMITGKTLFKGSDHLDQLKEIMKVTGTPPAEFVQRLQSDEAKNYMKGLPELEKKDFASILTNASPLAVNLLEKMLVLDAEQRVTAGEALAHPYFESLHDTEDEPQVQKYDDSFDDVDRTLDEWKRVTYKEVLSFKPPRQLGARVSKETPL
Put plainly: Inhibition of p38gamma (unknown origin) at 30 uM by microfluidic mobility shift assay relative to control. The gist of the method:
as §2

Experiment [10] addresses Aurora kinase B (Homo sapiens) (UniProt Q96GD4). Put plainly: Inhibition of AURB (unknown origin) at 30 uM by microfluidic mobility shift assay relative to control. The gist of the method:
as §1

Experiment [11] has as its target Tyrosine-protein kinase HCK (Homo sapiens) (UniProt P08631). Put plainly: Inhibition of HCK (unknown origin) at 30 uM by microfluidic mobility shift assay relative to control. The gist of the method:
as §1

Mitogen-activated protein kinase 1, sequence (P28482 whole entry): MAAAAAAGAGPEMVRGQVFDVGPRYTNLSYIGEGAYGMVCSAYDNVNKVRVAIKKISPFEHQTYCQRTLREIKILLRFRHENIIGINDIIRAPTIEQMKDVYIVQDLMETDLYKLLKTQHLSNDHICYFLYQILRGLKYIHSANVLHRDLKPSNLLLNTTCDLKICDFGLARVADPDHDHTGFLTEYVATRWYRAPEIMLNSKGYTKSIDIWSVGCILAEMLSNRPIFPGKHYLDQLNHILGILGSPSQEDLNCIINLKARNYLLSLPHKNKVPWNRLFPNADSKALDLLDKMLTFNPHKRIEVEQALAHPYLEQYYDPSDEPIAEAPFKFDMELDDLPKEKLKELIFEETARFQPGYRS
Aurora kinase B (Homo sapiens), sequence (Q96GD4 whole entry): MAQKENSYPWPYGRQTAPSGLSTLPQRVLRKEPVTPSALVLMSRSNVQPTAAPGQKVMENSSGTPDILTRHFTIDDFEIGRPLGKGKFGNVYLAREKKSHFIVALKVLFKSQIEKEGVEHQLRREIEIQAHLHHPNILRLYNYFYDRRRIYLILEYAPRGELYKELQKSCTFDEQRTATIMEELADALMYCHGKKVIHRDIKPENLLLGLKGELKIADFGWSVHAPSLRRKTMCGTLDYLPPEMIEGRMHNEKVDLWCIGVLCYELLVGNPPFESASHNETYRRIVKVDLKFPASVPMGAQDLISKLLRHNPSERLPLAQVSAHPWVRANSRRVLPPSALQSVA
Tyrosine-protein kinase HCK (Homo sapiens), sequence (P08631 2-526 limits assumed): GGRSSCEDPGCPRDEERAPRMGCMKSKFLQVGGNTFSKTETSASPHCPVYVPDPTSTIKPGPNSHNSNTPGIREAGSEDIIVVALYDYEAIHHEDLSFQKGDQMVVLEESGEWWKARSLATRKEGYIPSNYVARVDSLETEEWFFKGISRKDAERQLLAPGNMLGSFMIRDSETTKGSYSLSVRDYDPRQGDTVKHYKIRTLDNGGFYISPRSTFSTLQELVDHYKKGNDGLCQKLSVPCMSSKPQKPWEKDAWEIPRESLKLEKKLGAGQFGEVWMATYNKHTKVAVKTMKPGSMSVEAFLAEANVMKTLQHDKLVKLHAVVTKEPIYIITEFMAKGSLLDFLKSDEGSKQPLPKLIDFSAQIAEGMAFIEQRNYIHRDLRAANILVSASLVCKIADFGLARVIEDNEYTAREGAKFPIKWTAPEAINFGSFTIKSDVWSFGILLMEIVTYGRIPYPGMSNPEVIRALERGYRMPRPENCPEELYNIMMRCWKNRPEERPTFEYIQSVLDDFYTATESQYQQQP
Mitogen-activated protein kinase kinase kinase kinase 4 (Homo sapiens), sequence (O95819 2-1239 limits assumed): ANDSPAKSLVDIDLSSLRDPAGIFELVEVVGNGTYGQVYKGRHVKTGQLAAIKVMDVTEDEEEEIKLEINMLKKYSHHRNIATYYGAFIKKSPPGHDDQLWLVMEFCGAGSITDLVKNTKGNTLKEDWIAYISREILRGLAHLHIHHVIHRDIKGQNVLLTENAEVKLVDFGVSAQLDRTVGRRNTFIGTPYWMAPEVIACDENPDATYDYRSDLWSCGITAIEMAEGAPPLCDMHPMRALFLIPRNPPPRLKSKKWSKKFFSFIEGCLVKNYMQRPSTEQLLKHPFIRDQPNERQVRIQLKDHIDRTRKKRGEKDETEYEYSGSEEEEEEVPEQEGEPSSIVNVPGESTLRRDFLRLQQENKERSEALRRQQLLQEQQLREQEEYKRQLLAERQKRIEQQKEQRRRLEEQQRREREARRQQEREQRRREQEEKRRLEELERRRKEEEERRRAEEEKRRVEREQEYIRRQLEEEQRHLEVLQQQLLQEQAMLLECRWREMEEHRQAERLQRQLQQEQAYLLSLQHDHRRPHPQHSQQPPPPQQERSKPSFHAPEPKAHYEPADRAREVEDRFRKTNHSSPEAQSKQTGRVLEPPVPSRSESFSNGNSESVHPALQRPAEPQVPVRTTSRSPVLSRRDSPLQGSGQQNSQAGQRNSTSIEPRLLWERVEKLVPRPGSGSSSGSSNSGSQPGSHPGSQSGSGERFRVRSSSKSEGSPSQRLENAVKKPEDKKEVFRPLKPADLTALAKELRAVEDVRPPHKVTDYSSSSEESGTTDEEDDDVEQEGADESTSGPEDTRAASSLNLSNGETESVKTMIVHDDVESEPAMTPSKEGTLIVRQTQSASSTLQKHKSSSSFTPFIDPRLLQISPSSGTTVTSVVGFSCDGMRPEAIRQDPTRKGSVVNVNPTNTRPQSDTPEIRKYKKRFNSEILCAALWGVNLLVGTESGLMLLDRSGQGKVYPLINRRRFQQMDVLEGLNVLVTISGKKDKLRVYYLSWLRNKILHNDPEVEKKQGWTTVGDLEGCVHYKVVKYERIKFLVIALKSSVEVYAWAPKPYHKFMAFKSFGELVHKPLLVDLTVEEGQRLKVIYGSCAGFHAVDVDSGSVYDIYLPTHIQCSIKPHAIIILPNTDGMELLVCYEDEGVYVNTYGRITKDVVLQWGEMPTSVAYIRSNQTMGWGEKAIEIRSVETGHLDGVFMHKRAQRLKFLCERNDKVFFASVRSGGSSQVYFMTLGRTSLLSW

The term inhibition denotes how much of the control response was suppressed. For `c1ccc(C2CCNC3(CCN(c4ncnc5[nH]cnc45)CC3)C2)cc1` (racemic), the inhibition in experiment [1] was 7%; in experiment [2], 42%; in [3], 4%; in experiment [4], 7%; in experiment [5] it was 14%; in experiment [6], 100%. The inhibition is 9% in experiment [7]; 17% in [8]; 8% in the experiment filed under Homo sapiens; 6% in [9]; 64% in experiment [10]; 41% in [11].
With `c1ccc(CC2CCC3(CCN(c4ncnc5[nH]cnc45)CC3)NC2)cc1` (racemic), the inhibition in experiment [1] was 5%; in [2], 28%; in experiment [3] it was 3%; in [4], 4%; in experiment [5] it was 16%; in [6] it was 83%. Moreover, the inhibition in experiment [7] came out at 15%; in [8] it was 18%; in the experiment listed under Homo sapiens, 13%; in experiment [9], 3%; in experiment [10], 73%; in experiment [11], 15%.
In the case of `c1ccc(CC2CCNC3(CCN(c4ncnc5[nH]cnc45)CC3)C2)cc1` (racemic), the inhibition in [1] was determined as 2%; in experiment [2], 15%; in [3] it was 8%; in [4], 23%; in experiment [5], 17%; in experiment [6], 95%. Further, the inhibition in [7] was determined as 6%; in experiment [8], 10%; in the experiment listed under Homo sapiens, 7%; in experiment [9] it was 11%; in experiment [10], 66%; in experiment [11] it was 22%.
